Screening data (PubChem BioAssay)
Sampled rows, rich in hits. Any-hit rate of the full collection: about 2.7%.
RAM network inh = blocks the yeast RAM network | 1.8% of 190,000 active | inhibition, % at 50 µM | S. cerevisiae dse1pr::URA3 reporter, 5-FOA growth OD615, 2 d; analog-sensitive cbk1-as2 kinase mutant strain;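 active = inhibition above a set limit, 3 SD over mean compound inhibition, cut at about 8.4% in these data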;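 also: inhibition rescues growth on 5-FOA so higher OD means more RAM inhibition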
Phagocyt inh = inhibitors of macrophage phagocytosis | J774A.1 macrophage IgG-bead phagocytosis, imaging | inhibition, % at 5 µM | 0.07% of 110,000 active;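 active = inhibition above the mean of the plate negative controls plus 5 SD, cut at about 13% in these data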;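 also: phagocytic index as fraction of beads internalized from green versus red external bead signal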
BB579 growth dn = yeast BB579 growth reduction in restrictive medium; AID 804; 0.51% of 140,000 active; inhibition, % at 10 µM; S. cerevisiae BB579 growth, OD615, 48 h;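 active = inhibition above a set limit, 3 SD over the mean compound inhibition, cut at about 44% in these data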
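System: Saccharomyces cerevisiae DeaD strain BB579, replicative lifespan model yeast. Buffer or medium: restrictive glucose-based CSMM-D medium. Doses: one dose, 10 µM compound with 0.25% DMSO. Timing: 4 h preincubation and 48 h exposure at 30 °C. Detection: turbidity as optical density at 615 nm. Benchmarks: amphotericin B 10 µg/mL, positive.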
Yeast lifespan up = yeast lifespan extension; S. cerevisiae growth with nicotinamide, OD615; deaD strain in restrictive glucose medium; inhibition of the nicotinamide effect, % at 10 µM; 0.68% of 130,000 active; AID 775;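 active = inhibition above a set limit, placed 3 SD over the median of all compounds, cut at about 26% in these data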
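Assay system: engineered S. cerevisiae DeaD replicative-lifespan strain, galactose-grown log-phase cells; Buffer or medium: CSMM-D glucose medium, restrictive; Probe or stimulus: nicotinamide 1.5 mM; Compound: single dose 10 µM compound, 0.25% DMSO; Schedule: 4 h preincubation then 48 h treatment at 30 °C; Technique: OD615 measurement.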
Of the large screens only hits and unclear results are named; the others gave an inactive call.

Cc1ccccc1OC(=O)n1c(=S)oc2cc(Cl)ccc21	Yeast lifespan up 80.4 (no result: Phagocyt inh)
Cc1ccc(NC(=O)CSc2ccccn2)cc1S(=O)(=O)N1CCOCC1	none (no result: Phagocyt inh, BB579 growth dn, Yeast lifespan up)
CCCCNC(=S)N(Cc1ccco1)Cc1cc2cc3c(cc2[nH]c1=O)OCCO3	RAM network inh 8.5
Cn1c(=O)c(=O)n(C)c2cc(S(=O)(=O)N3CCCCC3)ccc21	none
COc1ccc(CCNC(=O)c2c(O)c3cccc4c3n(c2=O)CC4)cc1	RAM network inh 8.5
COC(=O)c1ccccc1NC1CC(=O)N(c2c(C)cccc2C)C1=O (configuration not stated)	none
COc1cc(/C=C2/SC(=O)N(Cc3ccccc3Cl)C2=O)ccc1OCc1ccncc1	none (no result: Phagocyt inh)
Cc1nc2cc(NCc3ccccc3O)ccc2n1Cc1ccccc1	none (no result: Phagocyt inh, BB579 growth dn, Yeast lifespan up)
Cc1cc(NS(=O)(=O)c2ccc(NC(=O)C(C)Oc3ccc4c(C)cc(=O)oc4c3)cc2)no1 (configuration not stated)	RAM network inh 10.5
COc1ccc(S(=O)(=O)NCCSCc2ccccc2C)cc1Br	RAM network inh 9.9
Cc1ccc(Oc2nc3ccccc3n3c(C)nnc23)c(C)c1	Yeast lifespan up 73.6
Cc1nn(CCO)c(N)c1C1(O)C(=O)Nc2c(Cl)cc(Cl)cc21 (configuration not stated)	none (no result: Phagocyt inh, BB579 growth dn, Yeast lifespan up)
Cc1ccc(/C=C/C(=O)c2cc(Br)ccc2OC(=O)c2ccco2)cc1	RAM network inh 11.0
CCC(=Nc1ccc(N)cc1)C1=C(O)C(C(=O)OC)C(C)(C)CC1=O (configuration not stated)	Yeast lifespan up 30.2
COC(=O)c1ccccc1NC(=O)CSc1nnc(-c2cccnc2)n1N	none (no result: Phagocyt inh, BB579 growth dn, Yeast lifespan up)
COC(=O)c1ccccc1NC(=O)c1ccc(COc2cc(C)cc(C)c2)o1	RAM network inh 11.2
O=C(N/N=C/c1ccc([N+](=O)[O-])o1)c1cn(-c2ccccc2)nc1-c1ccccc1	none
Cc1cc(C)cc(NC(=O)Cc2ccc(-n3cccc3)cc2)c1	none
CN(c1ccccc1)c1ccc(/C=C/[N+](=O)[O-])cc1	BB579 growth dn 100
CCC1C(=O)N=C(SCC(=O)Nc2ccccc2)NC1=O (configuration not stated)	BB579 growth dn 50.9 (no result: Phagocyt inh, Yeast lifespan up)
COc1ccc(N=Nc2nc(-c3ccccc3)c(-c3ccccc3)[nH]2)cc1	RAM network inh 10.8
O=c1cc(CN2CC(O)Cc3ccc4ccccc4c32)nc2sccn12 (configuration not stated)	none (no result: Phagocyt inh, BB579 growth dn, Yeast lifespan up)
CCOC(=O)C1=Nc2ccccc2C1=[N+]=[N-]	BB579 growth dn 100
N/C(=N\OC(=O)c1ccc(Cl)cc1Cl)c1ccccc1	BB579 growth dn 95.6
C=CCn1c(SCc2cc(=O)n3ccsc3n2)nc2cc(Cl)ccc2c1=O	none (no result: Phagocyt inh, BB579 growth dn, Yeast lifespan up)
COC(=O)c1ccc(CC(=O)c2c(C)cc(O)cc2O)o1	none
CCCCCCNC(=O)c1c(O)c2cccc3c2n(c1=O)CCC3	none
O=C(O/N=C\c1ccc(N2CCCCC2)c([N+](=O)[O-])c1)c1cccc(C(F)(F)F)c1	none
COC(=O)c1cc(C(=O)Nc2ccc(S(N)(=O)=O)cc2)cc([N+](=O)[O-])c1	none (no result: Phagocyt inh, BB579 growth dn, Yeast lifespan up)
CCn1c(COc2cccc(C)c2C)nnc1SCC(=O)N1CCN(c2ccc(OC)cc2)CC1	RAM network inh 8.8
CC(C)=C1C(=O)NN(c2ccc(C)c(Cl)c2)C1=O	Yeast lifespan up 45
Cn1c(/C=C/c2ccc([N+](=O)[O-])o2)nc2ccccc2c1=O	BB579 growth dn 82
Cc1ccc(-c2nnc(SCC(=O)N/N=C/c3ccc(C)s3)n2-c2ccc(C)cc2)cc1	none
CCOc1cc(C(=O)Nc2ccc3c4c(cccc24)C(=O)N3CC)cc(OCC)c1OCC	none
CCCOc1ccc(-c2nc(C#N)c(N3CCc4ccccc4C3)o2)cc1	RAM network inh 10.7
Oc1ccccc1N=Nc1nc(-c2ccccc2)c(-c2ccccc2)[nH]1	RAM network inh 8.6
Cc1ccc(C(=O)N2CCN(c3ccc(NC(=O)COc4ccccc4C)cc3)CC2)cc1	none (no result: Phagocyt inh, BB579 growth dn, Yeast lifespan up)
O=C(O/N=C\c1ccc(N2CCCCC2)c([N+](=O)[O-])c1)c1cccc(Cl)c1	RAM network inh 11 (no result: Phagocyt inh)
CCN(CC)CCNC(=O)c1c(O)c2cccc3c2n(c1=O)CCC3	none
COc1ccc(-n2cccc2/C=C2\C(=N)N3N=C(C(C)C)SC3=NC2=O)cc1	RAM network inh 11.1 (no result: Phagocyt inh, BB579 growth dn, Yeast lifespan up)
COc1cccc(/C=C/C(=O)c2ccc[nH]2)c1	none
CCNS(=O)(=O)c1ccc(CCC(=O)Nc2cc(Cl)ccc2Oc2ccccc2)cc1	RAM network inh 11.2 (no result: Phagocyt inh)
COc1ccccc1N1CCN(Cc2cc(Br)c(O)c3ncccc23)CC1	BB579 growth dn 97
COC(=O)C1=C(C)NC(C)=C(C(=O)OC)C1C(=O)OC(C)C(=O)c1ccccc1 (configuration not stated)	none (no result: Phagocyt inh, BB579 growth dn, Yeast lifespan up)
O=C(c1ccc(Cl)c(Cl)c1)N1CCC(=O)N(C(COCc2cccc(C(F)(F)F)c2)Cc2ccccc2)CC1 (configuration not stated)	RAM network inh 9.0 (no result: Phagocyt inh)
COc1ccc(C(C)=O)cc1CSc1nc2ccccc2c(=O)n1-c1ccccc1	none
COc1cccc(OCCn2cc(C(=O)c3ccco3)c3ccccc32)c1	RAM network inh 10.2
Cc1nn(Cc2ccccc2)c(Cl)c1C(=O)OCc1nnc(-c2ccc(Cl)cc2)o1	RAM network inh 8.6
COC(=O)c1ccc(OCC(O)CN(CCO)CCO)cc1 (configuration not stated)	none
COc1ccc(Cn2c(-c3ccco3)nc3oc4cc(OC)ccc4c(=O)c3c2=O)cc1	none
COc1ccc(C)cc1-n1nnnc1SC/C(O)=C(\C#N)c1nc2ccccc2[nH]1	RAM network inh 9.1
CN(C)c1ccc(N=Nc2ccc(S(=O)(=O)O)cc2)c2ccccc12	RAM network inh 10.3 (no result: Phagocyt inh, BB579 growth dn, Yeast lifespan up)
CS(=O)(=O)N(CC(=O)NCc1ccncc1)C1CCCCC1	none (no result: Phagocyt inh, BB579 growth dn, Yeast lifespan up)
NS(=O)(=O)c1ccc(CCNC(=O)Nc2ccc(Cl)c(Cl)c2)cc1	RAM network inh 10.7
COc1ccccc1Nc1ncc(-c2cccs2)s1	RAM network inh 9.9
c1ccc(-n2cnc3cc(NCc4cccs4)ccc32)cc1	none (no result: Phagocyt inh)
CCN(CC)S(=O)(=O)c1ccc(C)c(C(=O)Oc2cccc(-c3cnc4ccccc4n3)c2)c1	RAM network inh 9.3 (no result: Phagocyt inh)
CCC1C(=O)N=C(SCC(=O)Nc2ccc(S(N)(=O)=O)cc2)NC1=O (configuration not stated)	none (no result: Phagocyt inh, BB579 growth dn, Yeast lifespan up)
S=C(NCc1ccc(Cl)cc1Cl)NC1CCCCC1	BB579 growth dn 70.9
O=C(Nc1ccc(OC(F)F)c(Cl)c1)C(c1ccccc1)c1ccccc1	RAM network inh 9.6
COc1ccccc1NC(=O)c1ccc(COc2ccccc2OC)o1	none
CC[C@H](C)NC(=O)c1ccc(Cn2c(=S)[nH]c3c([nH]c4ccc(OC)cc43)c2=O)cc1	none
Nc1ccc(NC(=O)NC2CCCCC2)cc1[N+](=O)[O-]	none (no result: Phagocyt inh, BB579 growth dn, Yeast lifespan up)
